Data reported in ChEMBL document CHEMBL1137637, “Quinuclidine derivatives as potential antiparasitics” (Antimicrob Agents Chemother, 2007).
≈ marks a conversion by molar mass, not a printed value.

How the values were obtained:
L6 = assay: Cytotoxicity against rat L6 cells after 72 hrs by resazurin assay; format: cell-based; conditions: L6, 72 h
In short: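 L-6 cells seeded at 4 × 10⁴ cells/ml in RPMI 1640 with 10% FBS and 2 mM L-glutamine. After 24 h, medium replaced with serial drug dilution and incubated for 72 h at 37°C in 5% CO2. Resazurin added for 2–4 h, fluorescence read at ex 536/em 588 nm. IC50 from sigmoidal curve. Duplicate, with an independent repeat for actives.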

Leishmania amazonensis [1] = assay: Inhibition of sterol biosynthesis in Leishmania mexicana amazonensis promastigotes assessed as reduction in endogenous cholesta-5,7,24-trien-3beta-ol level at 10 uM after 96 hrs by gas-liquid chromatography; format: functional; design: scale not given: the % may be the effect or the level left
In short: (§1)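 L. mexicana promastigotes exposed to compound for 96 h. Total lipids extracted and neutral sterols separated from polar lipids by silicic acid column chromatography. Sterols analysed by TLC and by quantitative capillary gas-liquid chromatography with mass spectrometry. Composition expressed as mass % of free sterols, compared with untreated control.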

Plasmodium falciparum = assay: Antiplasmodial activity after 48 hrs against chloroquine and pyrimethamine-resistant Plasmodium falciparum K1 in human erythrocytes by [3H]hypoxanthine uptake; format: functional, organism-based
In short: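 P. falciparum K1 in human red cells in RPMI 1640 with 5% Albumax, exposed to serial drug dilutions. Incubated 48 h at 37°C under reduced oxygen, then 0.5 μCi [³H]hypoxanthine per well for 24 h more. Cells harvested onto glass-fibre filters and counted by scintillation. Result expressed as % of untreated control, with IC50 from sigmoidal curve. Duplicate, plus an independent repeat for actives.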

[2] = system: Trypanosoma brucei rhodesiense; assay: Trypanocidal activity against Trypanosoma brucei rhodesiense STIB 900 bloodstream form after 72 hrs by resazurin assay; format: functional, organism-based; conditions: STIB 900, 72 h
In short: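 T. b. rhodesiense STIB 900 bloodstream forms in MEM with 2-mercaptoethanol and 15% heat-inactivated horse serum, with serial drug dilutions. Incubated 72 h at 37°C in 5% CO2. Resazurin added for 2–4 h more, fluorescence read at ex 536/em 588 nm. IC50 from sigmoidal curve. Duplicate, with an independent repeat for actives.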

Leishmania amazonensis [3] = assay: Inhibition of sterol biosynthesis in Leishmania mexicana amazonensis promastigotes assessed as reduction in endogenous 5-dehydro episterol level at 10 uM after 96 hrs by gas-liquid chromatography; format: functional; design: scale not given: the % may be the effect or the level left; in short: as §1
Leishmania donovani = assay: Antileishmanial activity against Leishmania donovani MHOM/ET/67/L82 axenic amastigotes after 72 hrs by resazurin assay; format: functional, organism-based; conditions: MHOM/ET/67/L82, 72 h
In short: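 L. donovani MHOM/ET/67/L82 amastigotes grown axenically at 37°C in synthetic minimal medium at pH 5.4 with 10% heat-inactivated FBS under 5% CO2. 1 × 10⁵ amastigotes per well with seven threefold dilutions, 30 to 0.041 μg/ml. After 72 h, resazurin added for 2–4 h more. Fluorescence read at ex 536/em 588 nm. IC50 taken from sigmoidal curve. Run in duplicate, with an independent repeat for actives.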

Trypanosoma cruzi = assay: Antitrypanosomal activity against trypomastigotes of Trypanosoma cruzi Tulahuen C2C4 containing lacZ gene in rat L6 cells after 4 days by chlorophenol red-beta-D-galactopyranoside/Nonidet assay; format: functional, organism-based; conditions: Tulahuen C2C4, L6, 96 h
In short: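 L-6 rat myoblasts seeded at 2,000 cells/well in RPMI 1640 with 10% FBS and 2 mM L-glutamine. After 24 h, 5,000 T. cruzi Tulahuen C2C4 lacZ trypomastigotes added with serial drug dilution. Incubated at 37°C in 5% CO2 for 4 days. CPRG/Nonidet substrate added and colour read at 540 nm after 2–4 h. IC50 from sigmoidal curve. Duplicate determinations.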

Leishmania amazonensis [4] = assay: Antileishmanial activity against Leishmania mexicana amazonensis promastigotes by trypan blue exclusion method; format: functional, organism-based
In short: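 L. mexicana amazonensis promastigotes cultured in liver infusion-tryptose medium with lactalbumin and 10% FCS at 26°C, unagitated. Cultures started at 2 × 10⁶ cells/ml and drug added at 0.5–1 × 10⁷ cells/ml. Density counted by electronic particle counter and hemocytometer. Viability by trypan blue exclusion. Triplicate growth experiments.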

Leishmania amazonensis [5] = assay: Inhibition of sterol biosynthesis in Leishmania mexicana amazonensis promastigotes assessed as reduction in endogenous episterol level at 10 uM after 96 hrs by gas-liquid chromatography; format: functional; design: scale not given: the % may be the effect or the level left; in short: as §1
[6] = biological target: T1, Farnesyltransferase, putative (Leishmania major, UniProt Q4Q5W4); assay: Inhibition of Leishmania major recombinant squalene synthase expressed in Escherichia coli by liquid scintillation counter
T1 sequence (Q4Q5W4 whole entry): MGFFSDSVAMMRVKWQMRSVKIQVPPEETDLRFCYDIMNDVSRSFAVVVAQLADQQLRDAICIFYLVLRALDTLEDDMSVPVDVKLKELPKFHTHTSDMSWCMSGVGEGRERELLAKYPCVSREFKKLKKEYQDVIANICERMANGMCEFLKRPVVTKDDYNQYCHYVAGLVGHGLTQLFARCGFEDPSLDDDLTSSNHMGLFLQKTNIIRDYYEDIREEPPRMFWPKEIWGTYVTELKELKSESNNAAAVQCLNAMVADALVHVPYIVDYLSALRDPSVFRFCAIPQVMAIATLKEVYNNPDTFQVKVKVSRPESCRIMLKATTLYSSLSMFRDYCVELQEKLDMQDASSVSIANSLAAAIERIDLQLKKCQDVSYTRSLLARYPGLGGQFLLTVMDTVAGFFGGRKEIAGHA
In short: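 Soluble E. coli extract expressing L. major SQS truncated by 16 N-terminal and 40 C-terminal residues. Buffer: 50 mM phosphate pH 7.4, 20 mM MgCl2, 5 mM CHAPS, 1% Tween 80, 10 mM DTT, BSA, 0.25 mM NADPH, and a glucose-6-phosphate/G6PDH regenerating system. Substrate 0.5 μM radiolabelled farnesyl pyrophosphate. Squalene band counted by scintillation. IC50 from hyperbolic plot of five concentrations in duplicate, usually run twice.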

Leishmania amazonensis [7] = assay: Inhibition of sterol biosynthesis in Leishmania mexicana amazonensis promastigotes assessed as reduction in endogenous cholesta-7,24-dien-3beta-ol level at 10 uM after 96 hrs by gas-liquid chromatography; format: functional; design: scale not given: the % may be the effect or the level left; in short: as §1
Leishmania amazonensis [8] = assay: Inhibition of sterol biosynthesis in Leishmania mexicana amazonensis promastigotes assessed as reduction in exogenous cholesterol level at 10 uM after 96 hrs by gas-liquid chromatography; format: functional; design: scale not given: the % may be the effect or the level left; in short: as §1
Leishmania amazonensis [9] = assay: Inhibition of sterol biosynthesis in Leishmania mexicana amazonensis promastigotes assessed as reduction in endogenous 5-dehydro episterol level at 3 uM after 96 hrs by gas-liquid chromatography; format: functional; design: scale not given: the % may be the effect or the level left; in short: as §1
Leishmania amazonensis [10] = assay: Inhibition of sterol biosynthesis in Leishmania mexicana amazonensis promastigotes assessed as reduction in exogenous cholesterol level at 3 uM after 96 hrs by gas-liquid chromatography; format: functional; design: scale not given: the % may be the effect or the level left; in short: as §1
Leishmania amazonensis [11] = assay: Inhibition of sterol biosynthesis in Leishmania mexicana amazonensis promastigotes assessed as reduction in endogenous episterol level at 3 uM after 96 hrs by gas-liquid chromatography; format: functional; design: scale not given: the % may be the effect or the level left; in short: as §1

Structure (SMILES)	IC50 (L6) [µM]	Activity (Leishmania amazonensis [1]) [%]	IC50 (Plasmodium falciparum) [µM]	IC50 [2] [µM]	Activity (Leishmania amazonensis [3]) [%]	IC50 (Leishmania donovani) [µM]	IC50 (Trypanosoma cruzi) [µM]	MIC (Leishmania amazonensis [4]) [µM]	Activity (Leishmania amazonensis [5]) [%]	IC50 [6] [µM]	Activity (Leishmania amazonensis [7]) [%]	Activity (Leishmania amazonensis [8]) [%]	IC50 (Leishmania amazonensis [4]) [µM]	Activity (Leishmania amazonensis [9]) [%]	Activity (Leishmania amazonensis [10]) [%]	Activity (Leishmania amazonensis [11]) [%]
OC[C@H]1CC2CCN1C[C@@H]2C#Cc1ccccc1 (stereo partly specified)	166	2.8	6.5	14.5	69.6	> 124	25.6	10 (≈ 2.41 µg/mL)	11.8	> 1	2.7	13.1				
CCOC(=O)Cc1ccc(C#C[C@H]2CN3CCC2C[C@H]3CO)cc1 (stereo partly specified)	155	10.7	5	64.7	41.5	> 92	50		10.8	> 1	11.8	25.2	> 10			
C1=C(c2ccc3ccccc3c2)C2CCN1CC2	101		11	24.2	52	12.3	34.1	3 (≈ 0.706 µg/mL)	14.2	> 1		33.8		35.2	35.9	28.9
CCOC(=O)c1ccc(C#C[C@H]2CN3CCC2C[C@H]3CO)cc1 (stereo partly specified)	37.6	23.6	0.6	1.7	50.3	10.2	19.4	> 10	4.1	> 1	3.3	18.7				
CCOC(=O)Cc1ccc(C#C[C@H]2CN3CCC2C[C@@H]3CO)cc1 (stereo partly specified)	156	3.6	5.2	32.3	73.4	14.6	22.9	> 10	8.4	> 1	3.3	14.6				
Cc1cc(C)cc(C#CC2(O)CN3CCC2CC3)c1 (stereo unspecified)	175		4.3	9.2	39.9	12.6	18.9	10 (≈ 2.55 µg/mL)	11.9	> 1		48.2		68.4	19.6	12
COc1ccc(COc2ccc(C#CC3(O)CN4CCC3CC4)cc2)cc1OC (stereo unspecified)	78.7		2	3.4	38.8	4.6	13.4	1 (≈ 0.393 µg/mL)	16.6			44.6		69.8	15.6	14.6
